Reference: PubChem BioAssay
Records with an inconclusive call do not appear.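 Rule for the calls, unless noted: active = viability increase at or above a cutoff of the median across tested compounds plus 3 SD (cut at about 8.5% in these data, passing the limit was not always enough); inconclusive = some gains above the cutoff, reason not given; inactive = the rest.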

Key:
[1] = S. cerevisiae growth inhibition in permissive medium (OD615), pilot counter-assay for S. cerevisiae lifespan shortening project, permissive growth control (AID 705;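 active = growth inhibition above 25% in both replicates, a cutoff set 3 SD above the mean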); conditions: OD615, 24 h, at 10 µM, active compounds read high
Outline: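 System – S. cerevisiae with engineered DeaD lifespan system · Buffer or medium – SC raffinose/galactose permissive medium · Schedule – cells pre-grown 4 h, then 24 h compound exposure, 30 °C humidified · Technique – culture turbidity as optical density at 615 nm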

[2] = S. cerevisiae growth inhibition in restrictive medium, OD615, pilot screen, restrictive growth control, yeast lifespan reduction project (AID 706;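 active = growth inhibition above a set limit, 3 SD over mean compound inhibition, in both replicates, cut at about 43% in these data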;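 note: modified DeaD lifespan yeast strain shifted to restrictive glucose medium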); conditions: OD615, 48 h, at 10 µM, active compounds read high
Outline: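 Material: engineered S. cerevisiae DeaD strain / Medium: glucose-based CSMM-D restrictive medium / Compound: single dose of 10 µM compound final, 0.25% DMSO / Timing: 4 h pre-incubation, 48 h exposure at 30 °C / Technique: OD615 absorbance reading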

[3] = doxorubicin toxicity protection in MRP-1 cells – H69AR cells, CellTiter-Glo, duplicate, MRP-1 activator project, pilot screen (AID 807); conditions: H69AR viability with doxorubicin, CellTiter-Glo luminescence; at 10 µM; active compounds read high;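 note: compound pretreatment 18-22 h then 72 h combined with doxorubicin; 0% = doxorubicin alone and 100% = vehicle without doxorubicin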
[4] = viability of HCT116 without oncogenic beta-catenin – human colon tumor cells, pilot screen (AID 823;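 active = cell viability at or below a set limit in both duplicate runs, the limit being the all-compound median minus 4 SD, cut at about 23% in these data, passing the limit was not always enough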;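 note: 0% = wells killed by 20 µM Hyamine and 100% = untreated DMSO cell wells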); conditions: HCT116 beta-catenin knockout viability, CellTiter-Glo, 60 h; at 10 µM; active compounds read low
[5] = viability of PTEN-null HCT116 cells – cell-based, HCT116 clonal line, CellTiter-Glo, pilot screen (AID 824;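 active = viability at or below 27.92% in each of two runs, the all-compound median minus 4 SD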;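 note: 0% = 20 µM Hyamine control and 100% = vehicle cell control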); conditions: HCT116 PTEN-deleted viability, 60 h, at 10 µM, active compounds read low
[6] = RAM pathway blockade in budding yeast – dse1pr::URA3 reporter, 5-FOA selection, pilot screen (AID 869;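 active = inhibition over a set limit, the all-compound mean plus 3 SD, in both replicate runs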;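 note: 0% = DMSO wells with no growth and 100% = 10 µM 1-NA-PP1 with full growth; RAM network block rescues cells from 5-FOA so hits raise OD615 growth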); conditions: S. cerevisiae dse1pr::URA3 5-FOA growth, OD615, 2 d; at 10 µM; active compounds read high; strain carries analog-sensitive mutant Cbk1 kinase
[7] = RAM signaling pathway blockade in yeast – S. cerevisiae, Pdr1DBD-CYC8 efflux-inhibited sensitized strain, primary screen (AID 1298;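 active = RAM network inhibition above 8.4% in each of two replicates, 3 SD over the compound average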;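 note: 0% = DMSO untreated cells without growth and 100% = 10 µM 1-NA-PP1 full growth; higher means more yeast growth rescued from 5-FOA killing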); conditions: S. cerevisiae cbk1-as DSE1-URA3 strain, 5-FOA growth OD615, 2 d; at 50 µM; active compounds read high

CCOC(=O)C1CCCCN1C(=O)CCc1c(C)nc2cc(-c3ccccc3)nn2c1C (configuration not stated)
inactive: growth inhibition [1] 4.13% | growth inhibition [2] -4.46% | viability increase [3] 1.11% | viability [4] 52.9% | viability [5] 78% | inhibition [6] 1.38% | RAM network inhibition [7] -2.1%

CN(c1ccc(C(=O)O)cc1)S(=O)(=O)c1ccccc1
inactive: growth inhibition [1] 0.21% | growth inhibition [2] 5.12% | viability increase [3] -1.24% | viability [4] 99.5% | viability [5] 92.5% | inhibition [6] 1.14% | RAM network inhibition [7] 1.5%

Cc1cc2cc(CCNC(=O)CC(C)(C)C)c(=O)[nH]c2cc1C
inactive: growth inhibition [1] -11.3% | growth inhibition [2] -21% | viability increase [3] -0.18% | viability [4] 101% | viability [5] 98.7% | inhibition [6] 2.57% | RAM network inhibition [7] 5.74%

COC(=O)Cn1c(CCC(=O)O)ccc1-c1ccccc1
inactive: growth inhibition [1] -1.1% | growth inhibition [2] -4.95% | viability increase [3] -0.49% | viability [4] 102% | viability [5] 103% | inhibition [6] 0.12% | RAM network inhibition [7] 10.9%

CCN(C(=O)COC(=O)C(Cc1ccccc1)N1C(=O)c2ccccc2C1=O)C1CCS(=O)(=O)C1 (configuration not stated)
inactive: growth inhibition [1] -4.4% | growth inhibition [2] -18.5% | viability increase [3] 0.46% | viability [4] 97.4% | viability [5] 99.5% | inhibition [6] 0.495% | RAM network inhibition [7] 2.8%

COc1ccc(NC(=O)C2CCCN(S(=O)(=O)c3cccc4cccnc34)C2)c(OC)c1 (configuration not stated)
inactive: growth inhibition [1] -9.1% | growth inhibition [2] -2.73% | viability increase [3] -2.29% | viability [4] 70.4% | viability [5] 70.7% | inhibition [6] 1.19% | RAM network inhibition [7] 9.52%

COc1ccc(N2C(=O)C3CCCN3C2c2cccc(OC)c2)cc1 (configuration not stated)
inactive: growth inhibition [1] 2.15% | growth inhibition [2] -0.935% | viability increase [3] -1.99% | viability [4] 98.9% | viability [5] 104% | inhibition [6] 1.75% | RAM network inhibition [7] -1.67%

CCN(CCNS(=O)(=O)c1ccc2c(c1)oc(=O)n2C)c1ccccc1
inactive: growth inhibition [1] -5.19% | growth inhibition [2] -5.92% | viability increase [3] -1.13% | viability [4] 108% | viability [5] 105% | inhibition [6] 4.3% | RAM network inhibition [7] 1.2%

CCC(C)Sc1nc2c(c(=O)[nH]c(=O)n2C)n1Cc1ccccc1Cl (configuration not stated)
inactive: growth inhibition [1] -0.795% | growth inhibition [2] 8.91% | viability increase [3] -1.95% | viability [4] 81.6% | viability [5] 82.2% | inhibition [6] 0.75% | RAM network inhibition [7] 4.89%

Cc1cc(-c2ccco2)n(CC(=O)NCCN(C)C)n1
inactive: growth inhibition [1] -3.33% | growth inhibition [2] 1.02% | viability increase [3] -0.48% | viability [4] 98.8% | viability [5] 94.5% | inhibition [6] 2.31% | RAM network inhibition [7] 0.37%

O=C(NCc1ccc(Cl)c(Cl)c1)c1ccco1
inactive: growth inhibition [1] -5.02% | growth inhibition [2] -2.23% | viability increase [3] -3.58% | viability [4] 90.8% | viability [5] 84.9% | inhibition [6] 1.23% | RAM network inhibition [7] 3.74%

CCOC(=O)C1=C(Nc2cccc(Cl)c2)OCC1=O
inactive: growth inhibition [1] -17.9% | growth inhibition [2] 3.65% | viability increase [3] -1.85% | viability [4] 102% | viability [5] 99% | inhibition [6] 2.21% | RAM network inhibition [7] 4.51%

CN1CCN(C(=O)c2ccc3c(c2)N(Cc2cccc(Cl)c2)C(=O)c2ccccc2S3=O)CC1 (configuration not stated)
inactive: growth inhibition [1] -4.92% | growth inhibition [2] -10.7% | viability increase [3] -3.66% | viability [4] 102% | viability [5] 99.1% | inhibition [6] 0.63% | RAM network inhibition [7] 6.41%

CSc1ccc(S(=O)(=O)N2CCN(Cc3ccc4c(c3)OCO4)CC2)cc1
inactive: growth inhibition [1] -2.74% | growth inhibition [2] 14.3% | viability increase [3] -4.46% | viability [4] 88.1% | viability [5] 86.3% | inhibition [6] 0.865% | RAM network inhibition [7] 6.37%

O=C(CCNS(=O)(=O)c1cccc2nsnc12)NCCc1ccccc1
inactive: growth inhibition [1] 3.27% | growth inhibition [2] -1.99% | viability increase [3] -1.34% | viability [4] 105% | viability [5] 97.6% | inhibition [6] 0.11% | RAM network inhibition [7] 1.2%

O=C(Cn1ncc2c1-c1ccccc1OC2)N(Cc1ccco1)C1CCCCC1
inactive: growth inhibition [1] 0.715% | growth inhibition [2] -5.62% | viability increase [3] -2.69% | viability [4] 78.5% | viability [5] 74.9% | inhibition [6] 2.08% | RAM network inhibition [7] 3.96%

CCCCCn1c(CN2CC(C)OC(C)C2)nc2c1c(=O)n(C)c(=O)n2C (configuration not stated)
inactive: growth inhibition [1] -9.73% | growth inhibition [2] 0.38% | viability increase [3] -1.22% | viability [4] 95.3% | viability [5] 86.6% | inhibition [6] 1.86% | RAM network inhibition [7] 1.97%

CC1CC(C)CN(C(=O)c2cn(C)c3ccc(S(=O)(=O)N(C)C)cc3c2=O)C1 (configuration not stated)
inactive: growth inhibition [1] -4.13% | growth inhibition [2] 14.5% | viability increase [3] -0.59% | viability [4] 114% | viability [5] 104% | inhibition [6] 2.47% | RAM network inhibition [7] 2.05%

O=C(NCc1ccc2c(c1)OCO2)Oc1ccccc1
inactive: growth inhibition [1] -1.34% | growth inhibition [2] 7.08% | viability increase [3] 0.33% | viability [4] 96.9% | viability [5] 101% | inhibition [6] 1.32% | RAM network inhibition [7] 2.53%

COc1ccc2c(C)cc(=O)oc2c1C
inactive: growth inhibition [1] 2.89% | growth inhibition [2] -2.73% | viability increase [3] -2.26% | viability [4] 102% | viability [5] 94.7% | inhibition [6] 1.96% | RAM network inhibition [7] 5.35%

CCOC(=O)c1sc(NCCNc2nc(C)c(C(=O)OCC)s2)nc1C
inactive: growth inhibition [1] 2.36% | growth inhibition [2] -21.8% | viability increase [3] -3.12% | viability [4] 94.1% | viability [5] 89% | inhibition [6] 0.595% | RAM network inhibition [7] 5.86%

CCOc1cccc(=O)c2c(C)n(CC3CCCO3)c(C)c12 (configuration not stated)
inactive: growth inhibition [1] -3.19% | growth inhibition [2] -1.17% | viability increase [3] -2.8% | viability [4] 92.5% | viability [5] 90.4% | inhibition [6] 0.73% | RAM network inhibition [7] -1.39%

CCN1CCN(c2cc(C)c3cc(NC(=O)c4ccncc4)ccc3n2)CC1
inactive: growth inhibition [1] -8.8% | growth inhibition [2] 1.77% | viability increase [3] -4.96% | viability [4] 82.6% | viability [5] 79.5% | inhibition [6] 1.46% | RAM network inhibition [7] 1.77%

COc1ccccc1C(=O)N(Cc1nc(-c2ccc(Cl)cc2)no1)C(C)C
inactive: growth inhibition [1] -17.9% | growth inhibition [2] -20.1% | viability increase [3] 1.78% | viability [4] 69% | viability [5] 71.3% | inhibition [6] 0.605% | RAM network inhibition [7] 6.95%

COc1ccc(C(=O)C(OC(=O)CNC(=O)c2ccco2)c2ccccc2)cc1 (configuration not stated)
inactive: growth inhibition [1] -11.8% | growth inhibition [2] 3.51% | viability increase [3] -3.65% | viability [4] 100% | viability [5] 102% | inhibition [6] 1.49% | RAM network inhibition [7] 2.66%

O=C(NC(O)C(=O)c1ccccc1)c1cccs1 (configuration not stated)
inactive: growth inhibition [1] 5.04% | growth inhibition [2] -5.63% | viability increase [3] -3.2% | viability [4] 95.4% | viability [5] 101% | inhibition [6] 1.66% | RAM network inhibition [7] 2.71%

CCc1nc(C)cn1S(=O)(=O)c1ccc(Cl)c(Cl)c1Cl
inactive: growth inhibition [1] -6.5% | growth inhibition [2] -13.9% | viability increase [3] -0.17% | viability [4] 99.3% | viability [5] 98.7% | inhibition [6] 0.805% | RAM network inhibition [7] 7.3%

COC(=O)N1CC(C)N(C(=O)OC)CC1C (configuration not stated)
inactive: growth inhibition [1] -8.79% | growth inhibition [2] 3.85% | viability increase [3] -2.14% | viability [4] 95.2% | viability [5] 95.6% | inhibition [6] 0.745% | RAM network inhibition [7] 6.61%

Cc1oc(-c2ccc(Cl)cc2)nc1CN1CCC(C(=O)NCCCN2CCCC2=O)CC1
inactive: growth inhibition [1] -13.4% | growth inhibition [2] -11.7% | viability increase [3] -2.67% | viability [4] 93.1% | viability [5] 89% | inhibition [6] 1.76% | RAM network inhibition [7] 4.34%

O=C(CCCOc1ccccc1)Nc1ccc2c(c1)OCCO2
inactive: growth inhibition [1] 1.88% | growth inhibition [2] 7.45% | viability increase [3] -4.17% | viability [4] 102% | viability [5] 102% | inhibition [6] 1.16% | RAM network inhibition [7] 3.58%

COc1ccc(-n2ncc3c(N4CCN(c5cc(C)ccc5C)CC4)ncnc32)cc1
inactive: growth inhibition [1] -8.7% | growth inhibition [2] 4.27% | viability increase [3] -4.46% | viability [4] 61.3% | viability [5] 68% | inhibition [6] 2.01% | RAM network inhibition [7] 3.49%

Cc1cc(SCC(=O)c2ccccc2)n2nc(C)nc2n1
inactive: growth inhibition [1] -12.2% | growth inhibition [2] 0.305% | viability increase [3] -6.79% | viability [4] 89.8% | viability [5] 87% | inhibition [6] 2.91% | RAM network inhibition [7] 2.67%

Cc1cccc(NCc2nc(-c3ccccc3)no2)c1
inactive: growth inhibition [1] -2.16% | growth inhibition [2] 9.07% | viability increase [3] 2.88% | viability [4] 107% | viability [5] 106% | inhibition [6] 2.41% | RAM network inhibition [7] 3.44%

C=C1c2cc(CC)ccc2NC(=O)N1c1ccc(C)cc1
inactive: growth inhibition [1] -6.46% | growth inhibition [2] -2.23% | viability increase [3] 3.36% | viability [4] 97.9% | viability [5] 101% | inhibition [6] 0.37% | RAM network inhibition [7] 0.61%

CC1(C)CC(=O)C2=C(C1)OC(N)=C(C#N)C21CCN(Cc2ccccc2)CC1
inactive: growth inhibition [1] -19.9% | growth inhibition [2] -21.6% | viability increase [3] -3.46% | viability [4] 97.7% | viability [5] 97.6% | inhibition [6] 2.13% | RAM network inhibition [7] 5.53%

Oc1cccc(/C=N/c2c(-c3ccco3)nc3ccccn23)c1
inactive: growth inhibition [1] -9.82% | growth inhibition [2] -4.22% | viability increase [3] -3.47% | viability [4] 87.7% | viability [5] 93.7% | inhibition [6] 2% | RAM network inhibition [7] 5.22%
